≈ marks a conversion by molar mass, not a printed value. Calls of active or inactive are those of the source.
Tests used:
Escherichia coli [1] = test: Potentiation of piperacilin-induced antibiotic activity against Escherichia coli ATCC 25922 assessed as MIC fold reduction at 8 ug/ml after 18 hrs by microbroth dilution method; type: functional; details: dose 8 µg/ml
Pseudomonas aeruginosa [2] = test: Antibacterial activity against MDR clinical isolate Pseudomonas aeruginosa PA100036 assessed as reduction in bacterial growth after 18 hrs by microbroth dilution method; type: functional
Procedure, shortened: (§1)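 Broth microdilution per CLSI in Mueller-Hinton broth (MHB). Overnight cultures were adjusted to 0.5 McFarland in saline, diluted 1:50 in MHB, and added at about 5 × 10^5 CFU/mL final to equal volumes of 2-fold serial dilutions of agent. Incubation was 18 h at 37 °C. MIC was the lowest concentration with no visible turbidity, confirmed by absorbance at 590 nm.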

Pseudomonas aeruginosa [3] = test: Potentiation of moxifloxacin-induced antibiotic activity against Pseudomonas aeruginosa PA263 assessed as MIC fold reduction in ID-CAMHB condition at 8 ug/ml after 18 hrs by microbroth dilution method; type: functional, organism-based; details: dose 8.0 µg/ml
Staphylococcus aureus = test: Antibacterial activity against Staphylococcus aureus ATCC 29213 assessed as reduction in bacterial growth after 18 hrs by microbroth dilution method; type: functional
Procedure, shortened: (§2)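 CLSI broth microdilution. Overnight cultures were adjusted in saline to 0.5 McFarland, diluted 1:50 in Mueller-Hinton broth (MHB), and inoculated at about 5 × 10^5 CFU/mL. Agents were 2-fold serially diluted in MHB, mixed 1:1 with inoculum, and held at 37 °C for 18 h. MIC was the lowest concentration with no visible turbidity, confirmed at 590 nm.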

Pseudomonas aeruginosa [4] = test: Potentiation of moxifloxacin-induced antibiotic activity against Pseudomonas aeruginosa PA264 assessed as MIC fold reduction in ID-CAMHB condition at 8 ug/ml after 18 hrs by microbroth dilution method; type: functional, organism-based; details: dose 8.0 µg/ml
Klebsiella pneumoniae = test: Antibacterial activity against Klebsiella pneumoniae KP116381 assessed as reduction in bacterial growth after 18 hrs by microbroth dilution method; type: functional; procedure, shortened: as §2
Pseudomonas aeruginosa [5] = test: Antibacterial activity against colistin-resistant clinical isolate Pseudomonas aeruginosa PA114228 assessed as potentiation of cefiderocol antibacterial activity by measuring FIC index after 18 hrs by microbroth dilution method; type: functional
Procedure, shortened: (§3)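 Checkerboard in MHB (iron-replete, not iron-depleted CAMHB). Cefiderocol was 2-fold serially diluted along one axis and the adjuvant along the other. Inoculum was 0.5 McFarland diluted 1:50, about 5 × 10^5 CFU/mL final. Incubation was 18 h at 37 °C, with turbidity read visually and confirmed at 590 nm. FIC was the MIC in combination over the MIC alone for each agent, and the FIC index was their sum. Cut-offs were ≤0.5 synergy, >0.5–4 additive, >4 antagonism.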

Pseudomonas aeruginosa [6] = test: Antibacterial activity against MDR clinical isolate Pseudomonas aeruginosa PA101885 assessed as reduction in bacterial growth after 18 hrs in presence of cefiderocol by microbroth dilution method; type: functional; procedure, shortened: as §3
Escherichia coli [7] = test: Potentiation of linezolid-induced antibiotic activity against Escherichia coli ATCC 25922 assessed as MIC fold reduction at 8 ug/ml after 18 hrs by microbroth dilution method; type: functional; details: dose 8 µg/ml
Procedure, shortened: (§4)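 Adjuvant held at a fixed 8 μg/mL while the antibiotic was 2-fold serially diluted in Mueller-Hinton broth (MHB), per CLSI microbroth dilution. Overnight cultures were adjusted in saline to 0.5 McFarland, then diluted 1:50 in MHB to about 5 × 10^5 CFU/mL final, and incubated 18 h at 37 °C. MIC was the lowest concentration with no visible turbidity, confirmed at 590 nm. Fold potentiation = MIC alone / MIC with adjuvant.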

Escherichia coli [8] = test: Potentiation of sulfamethoxazole-induced antibiotic activity against Escherichia coli ATCC 25922 assessed as MIC fold reduction at 8 ug/ml after 18 hrs by microbroth dilution method; type: functional; details: dose 8 µg/ml
Acinetobacter baumannii [9] = test: Antibacterial activity against Acinetobacter baumannii AB031 assessed as reduction in bacterial growth after 18 hrs in presence of cefiderocol by microbroth dilution method; type: functional
Procedure, shortened: (§5)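 Checkerboard in Mueller-Hinton broth: cefiderocol 2-fold diluted on one axis, adjuvant 2-fold on the other. Overnight cultures were adjusted to 0.5 McFarland in saline, diluted 1:50 in MHB, and inoculated at about 5 × 10^5 CFU/mL. Incubation was 18 h at 37 °C. Turbidity was read visually and confirmed at 590 nm. FIC index = FIC of antibiotic + FIC of adjuvant; ≤0.5 synergy, >4 antagonism.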

Acinetobacter baumannii [10] = test: Antibacterial activity against Acinetobacter baumannii ATCC 17978 assessed as potentiation of cefiderocol antibacterial activity by measuring FIC after 18 hrs by microbroth dilution method; type: functional; procedure, shortened: as §5
Pseudomonas aeruginosa [11] = test: Antibacterial activity against Pseudomonas aeruginosa PAO1 assessed as reduction in bacterial growth after 18 hrs by microbroth dilution method; type: functional; procedure, shortened: as §2
Escherichia coli [12] = test: Antibacterial activity against Escherichia coli ATCC 25922 assessed as potentiation of cefiderocol antibacterial activity by measuring FIC after 18 hrs by microbroth dilution method; type: functional; procedure, shortened: as §5
Pseudomonas aeruginosa [13] = test: Potentiation of moxifloxacin-induced antibiotic activity against Pseudomonas aeruginosa PAO1 assessed as reduction in microbial growth at 8 ug/ml after 18 hrs by microbroth dilution method relative to control; details: PAO1, 18 h, read-out: GI
Escherichia coli [14] = test: Antibacterial activity against Escherichia coli 94474 assessed as potentiation of cefiderocol antibacterial activity by measuring FIC after 18 hrs by microbroth dilution method; type: functional; procedure, shortened: as §5
Pseudomonas aeruginosa [15] = test: Potentiation of ceftazidime-induced antibiotic activity against MDR clinical isolate Pseudomonas aeruginosa PA259 assessed as MIC fold reduction at 8 ug/ml after 18 hrs by microbroth dilution method; type: functional, organism-based; details: dose 8.0 µg/ml; procedure, shortened: as §4
Escherichia coli [16] = test: Potentiation of chloamphenicol-induced antibiotic activity against Escherichia coli ATCC 25922 assessed as MIC fold reduction at 8 ug/ml after 18 hrs by microbroth dilution method; type: functional; details: dose 8 µg/ml; procedure, shortened: as §4
Pseudomonas aeruginosa [17] = test: Antibacterial activity against MDR clinical isolate Pseudomonas aeruginosa PA88949 assessed as reduction in bacterial growth after 18 hrs by microbroth dilution method; type: functional; procedure, shortened: as §1
Escherichia coli [18] = test: Potentiation of cefiderocol-induced antibiotic activity against Escherichia coli ATCC 25922 assessed as MIC fold reduction at 8 ug/ml after 18 hrs by microbroth dilution method; type: functional; details: dose 8 µg/ml
Procedure, shortened: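 Initial screen in MHB using a fixed 8 μg mL−1 of adjuvant combined with each antibiotic under 2-fold dilution. Broth microdilution used about 5 × 10^5 CFU/mL at 37 °C for 18 h, with visible turbidity read and confirmed at 590 nm. Fold-potentiation = antibiotic MIC alone ÷ antibiotic MIC with adjuvant.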

Acinetobacter baumannii [19] = test: Potentiation of linezolid-induced antibiotic activity against Acinetobacter baumannii ATCC 17978 assessed as MIC fold reduction at 8 ug/ml after 18 hrs by microbroth dilution method; type: functional; details: dose 8 µg/ml; procedure, shortened: as §4
Pseudomonas aeruginosa [20] = test: Antibacterial activity against MDR clinical isolate Pseudomonas aeruginosa PA86052 assessed as reduction in bacterial growth after 18 hrs in presence of cefiderocol by microbroth dilution method; type: functional
Procedure, shortened: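 Checkerboard in MHB. Cefiderocol was 2-fold serially diluted along one axis and the adjuvant along the other. Inoculum was prepared from 0.5 McFarland saline suspensions diluted 1:50 in MHB, giving about 5 × 10^5 CFU/mL final. Plates ran 18 h at 37 °C, with turbidity confirmed at 590 nm. FIC = combination MIC ÷ MIC alone for each agent, and FIC index = sum of both. Interpretation: ≤0.5 synergy, >0.5–4 additive, >4 antagonism.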

Pseudomonas aeruginosa [21] = test: Antibacterial activity against colistin-resistant clinical isolate Pseudomonas aeruginosa PA101243 assessed as reduction in bacterial growth after 18 hrs by microbroth dilution method; type: functional; procedure, shortened: as §1

## NC[C@H]1O[C@H](O[C@H]2[C@H](OCCCCc3cn(-c4ccc(NC(=O)c5cc(Cl)ccc5O)cc4)nn3)[C@@H](O[C@H]3O[C@H](CO)[C@@H](O)[C@H](N)[C@H]3O)[C@H](N)C[C@@H]2N)[C@H](N)C[C@@H]1O
Escherichia coli [1]
  fold change (FC): 4
Pseudomonas aeruginosa [2]
  MIC: > 128 µg/mL
Pseudomonas aeruginosa [3]
  Activity: Active
Staphylococcus aureus
  MIC: > 128 µg/mL
Pseudomonas aeruginosa [4]
  Activity: Active
Klebsiella pneumoniae
  MIC: > 128 µg/mL
Pseudomonas aeruginosa [5]
  FIC: 1
Pseudomonas aeruginosa [6]
  MIC: 2 µg/mL
Escherichia coli [7]
  fold change (FC): 4
Escherichia coli [8]
  fold change (FC): 4
Acinetobacter baumannii [9]
  MIC: 0.25 µg/mL
Acinetobacter baumannii [10]
  FIC: 0.25
Pseudomonas aeruginosa [11]
  MIC: 64 µg/mL (≈ 76.5 µM)
Escherichia coli [12]
  FIC: 0.5
Pseudomonas aeruginosa [13]
  inhibition of growth at 8 µg/mL: 100%
Escherichia coli [14]
  FIC: 0.25
Pseudomonas aeruginosa [15]
  Activity: Active
Escherichia coli [16]
  fold change (FC): 4
Pseudomonas aeruginosa [17]
  MIC: > 128 µg/mL
Escherichia coli [18]
  fold change (FC): 4
Acinetobacter baumannii [19]
  fold change (FC): 4
Pseudomonas aeruginosa [20]
  MIC: 0.25 µg/mL
Pseudomonas aeruginosa [21]
  MIC: > 128 µg/mL

— ChEMBL document CHEMBL5136969, “A niclosamide-tobramycin hybrid adjuvant potentiates cefiderocol against P. aeruginosa” (2021)
